Assay results from publication PMC6045484 (ACS Omega, 2018).
≈ marks a conversion by molar mass, not a printed value.

Key:
[1] = system: SK-MEL, KB, BT-549, SK-OV-3, VERO and LLC-PK1 cells; experiment: cytotoxicity, neutral red uptake assay; assay type: cell-based, mammalian; conditions: highest test concentration 4760 ng/mL
Procedure, shortened: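 Cells seeded at 25 000/well and allowed 24 h to reach confluence. Test compound was then added and incubated 48 h. Viable cells were counted by a modified neutral red uptake method. The panel was four human cancer lines and two noncancerous mammalian kidney lines. Doxorubicin served as positive control and DMSO as negative control.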

SA (ATCC29213) = experiment: in vitro antibacterial activity; assay type: cell-based; conditions: Staphylococcus aureus; for IC50: ATCC29213, read-out: IC50 (concentration that affords 50% growth inhibition), SA; for MBC: ATCC29213, read-out: MBC (minimum bactericidal concentration), SA; for MIC: ATCC29213, read-out: MIC, SA
Procedure, shortened: (§1)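 Test compound serially diluted in 20% DMSO/saline and plated in duplicate, up to 20 μg/mL. Inoculum in cation-adjusted Mueller–Hinton broth, pH 7.3, set by OD630 to 5 × 10^5 CFU/mL. Incubated 16–20 h at 35 °C; 530 nm read before and after. IC50 is 50% growth inhibition; MIC is no detectable growth. MBC from clear wells subcultured on agar. Ciprofloxacin control.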

P. falciparum (D6) = experiment: in vitro antimalarial activity, plasmodial LDH; assay type: cell-based, Plasmodium falciparum; conditions: Plasmodium falciparum, D6, 72 h, read-out: P. falciparum (D6) IC50
A. fumigatus ATCC 90906 = experiment: in vitro antifungal activity; assay type: cell-based, Aspergillus fumigatus; conditions: Aspergillus fumigatus; for IC50: ATCC90906, read-out: A. fumigatus IC50; for MFC: ATCC90906, read-out: A. fumigatus MFC; for MIC: ATCC90906, read-out: A. fumigatus MIC
Procedure, shortened: (§2)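 Modified NCCLS broth method in Sabouraud dextrose. Inoculum set by OD630 to 1.5 × 10^3 CFU/mL. Test compound serially diluted in 20% DMSO/saline, duplicate wells, up to 20 μg/mL. Incubated 70–74 h at 35 °C; 530 nm read before and after. IC50 is 50% growth inhibition; MIC is no detectable growth. MFC from clear wells subcultured on agar. Amphotericin B control.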

C. neoformans ATCC90113 = experiment: in vitro antifungal activity; assay type: cell-based, Cryptococcus neoformans; conditions: Cryptococcus neoformans; for IC50: ATCC90113, read-out: C. neoformans IC50; for MFC: ATCC90113, read-out: C. neoformans MFC; for MIC: ATCC90113, read-out: C. neoformans MIC
Procedure, shortened: as §2

[2] = system: L. donovani promastigotes; experiment: in vitro antileishmanial activity, alamarBlue assay; assay type: cell-based, Leishmania donovani; conditions: Leishmania donovani, 48 h; for IC50: read-out: L. donovani IC50, promastigotes, 48 h; for IC90: read-out: L. donovani IC90, promastigotes, 48 h
[3] = system: M. intracellulare (ATCC23068); experiment: in vitro antibacterial activity, modified alamarBlue procedure; assay type: cell-based, Mycobacterium intracellulare; conditions: Mycobacterium intracellulare; for IC50: ATCC23068, read-out: IC50 (concentration that affords 50% growth inhibition), M. intracellulare; for MBC: ATCC23068, read-out: MBC (minimum bactericidal concentration), M. intracellulare; for MIC: ATCC23068, read-out: MIC, M. intracellulare
Procedure, shortened: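 Modified alamarBlue microplate method. Test compound serially diluted in 20% DMSO/saline, duplicate wells, up to 20 μg/mL. Inoculum 2.0 × 10^6 CFU/mL in Middlebrook 7H9 with OADC, pH 7.3, containing 5% alamarBlue. Incubated 70–74 h at 37 °C, 10% CO2; fluorescence 544ex/590em read before and after. MIC: no blue-to-pink change. MBC by subculturing blue wells on agar. Ciprofloxacin control.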

P. falciparum (W2) = experiment: in vitro antimalarial activity, plasmodial LDH; assay type: cell-based, Plasmodium falciparum; conditions: Plasmodium falciparum, W2, 72 h, read-out: P. falciparum (W2) IC50, CQ-resistant W2 strain, 72 h
Procedure, shortened: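 P. falciparum-infected erythrocytes (2% parasitemia, 2% hematocrit) in RPMI 1640 with 10% human serum and 60 μg/mL amikacin. Exposed to test compound dilutions for 72 h at 37 °C under 90% N2/5% O2/5% CO2. LDH measured with Malstat reagent (30 min, room temperature), then NBT/PES for 1 h in the dark, stopped with 5% acetic acid, read at 650 nm. IC50 from dose-response curves.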

MRSA (ATCC33591) = experiment: in vitro antibacterial activity; assay type: cell-based, methicillin-resistant Staphylococcus aureus; conditions: Staphylococcus aureus, ATCC33591|MRSA, read-out: MIC, MRSA
Procedure, shortened: as §1

C. albicans ATCC90028 = experiment: in vitro antifungal activity; assay type: cell-based, Candida albicans; conditions: Candida albicans; for IC50: ATCC90028, read-out: C. albicans IC50; for MFC: ATCC90028, read-out: C. albicans MFC; for MIC: ATCC90028, read-out: C. albicans MIC
Procedure, shortened: as §2

With CCCCCOc1c(OC)cc(NC(C)CCCNC(=O)C(N)CCCNC(=N)N)c2nc(C(C)(C)C)ccc12 (stereo not shown) [compound 94, 2-Amino-N-(4-(2-tert-butyl-6-methoxy-5-(pentyloxy)quinolin-8-ylamino)pentyl)-5-guanidinopentanamide] the “cytotoxicity CTX” value [1] was “NC (NC, not cytotoxic up to 4760 ng/mL (4.76 μg/mL))”, the IC50 (SA (ATCC29213)) was 5.85 mg/L (≈ 10.5 µM) and the MBC (SA (ATCC29213)) was 20 mg/L (≈ 35.9 µM). It also gave an MIC (SA (ATCC29213)) of 10 mg/L (≈ 17.9 µM), an IC50 (P. falciparum (D6)) of 4.76 mg/L (≈ 8.53 µM) and an IC50 (A. fumigatus ATCC 90906) of over 20 mg/L. The MFC (A. fumigatus ATCC 90906) was over 20 mg/L, the MIC (A. fumigatus ATCC 90906) was over 20 mg/L and the IC50 (C. neoformans ATCC90113) was 1.41 mg/L (≈ 2.53 µM). It also gave an MFC (C. neoformans ATCC90113) of 2.5 mg/L (≈ 4.48 µM), an MIC (C. neoformans ATCC90113) of 2.5 mg/L (≈ 4.48 µM) and an IC50 [2] of 18 mg/L (≈ 32.3 µM). It also gave an IC90 [2] of 32 mg/L (≈ 57.4 µM), an IC50 [3] of 11.2 mg/L (≈ 20.1 µM) and an MBC [3] of 20 mg/L (≈ 35.9 µM). For the same compound, the MIC [3] was 20 mg/L (≈ 35.9 µM), the IC50 (P. falciparum (W2)) was 4 mg/L (≈ 7.17 µM) and the MIC (MRSA (ATCC33591)) was 10 mg/L (≈ 17.9 µM). It also gave an IC50 (C. albicans ATCC90028) of 18.6 mg/L (≈ 33.4 µM), an MFC (C. albicans ATCC90028) of 20 mg/L (≈ 35.9 µM) and an MIC (C. albicans ATCC90028) of 20 mg/L (≈ 35.9 µM).

In the case of CCCCCOc1c(OC)cc(NC(C)CCCNC(=O)C(N)CC(C)C)c2nc(C(C)(C)C)ccc12 (stereo not shown) [compound 95, 2-Amino-N-(4-(2-tert-butyl-6-methoxy-5-(pentyloxy)quinolin-8-ylamino)pentyl)-4-methylpentanamide], the “cytotoxicity CTX” value [1] is reported as “NC (NC, not cytotoxic up to 4760 ng/mL (4.76 μg/mL))”, the IC50 (SA (ATCC29213)) is reported as 2.56 mg/L (≈ 4.97 µM) and the MBC (SA (ATCC29213)) is reported as 5 mg/L (≈ 9.71 µM). The MIC (SA (ATCC29213)) was 5 mg/L (≈ 9.71 µM), the IC50 (P. falciparum (D6)) was 3.5 mg/L (≈ 6.8 µM) and the IC50 (A. fumigatus ATCC 90906) was over 20 mg/L. It also gave an MFC (A. fumigatus ATCC 90906) of over 20 mg/L, an MIC (A. fumigatus ATCC 90906) of over 20 mg/L and an IC50 (C. neoformans ATCC90113) of 1.68 mg/L (≈ 3.26 µM). The MFC (C. neoformans ATCC90113) was 2.5 mg/L (≈ 4.86 µM), the MIC (C. neoformans ATCC90113) was 2.5 mg/L (≈ 4.86 µM) and the IC50 [2] was 3.5 mg/L (≈ 6.8 µM). It also gave an IC90 [2] of 6.5 mg/L (≈ 12.6 µM), an IC50 [3] of 12.6 mg/L (≈ 24.4 µM) and an MBC [3] of 20 mg/L (≈ 38.9 µM). For the same compound, the MIC [3] was 20 mg/L (≈ 38.9 µM), the IC50 (P. falciparum (W2)) was 2.3 mg/L (≈ 4.47 µM) and the MIC (MRSA (ATCC33591)) was 10 mg/L (≈ 19.4 µM). For the same compound, the IC50 (C. albicans ATCC90028) was 18.4 mg/L (≈ 35.8 µM), the MFC (C. albicans ATCC90028) was over 20 mg/L and the MIC (C. albicans ATCC90028) was over 20 mg/L.

For CCCCCOc1c(OC)cc(NC(C)CCCNC(=O)C(N)C(C)CC)c2nc(C(C)(C)C)ccc12 (stereo not shown) [compound 96, 2-Amino-N-(4-(2-tert-butyl-6-methoxy-5-(pentyloxy)quinolin-8-ylamino)pentyl)-3-methylpentanamide], the “cytotoxicity CTX” value [1] was “NC (NC, not cytotoxic up to 4760 ng/mL (4.76 μg/mL))”, the IC50 (SA (ATCC29213)) was 5.35 mg/L (≈ 10.4 µM) and the MBC (SA (ATCC29213)) was 20 mg/L (≈ 38.9 µM). The MIC (SA (ATCC29213)) was 10 mg/L (≈ 19.4 µM), the IC50 (P. falciparum (D6)) was over 4.76 mg/L and the IC50 (A. fumigatus ATCC 90906) was over 20 mg/L. It also gave an MFC (A. fumigatus ATCC 90906) of over 20 mg/L, an MIC (A. fumigatus ATCC 90906) of over 20 mg/L and an IC50 (C. neoformans ATCC90113) of 4.95 mg/L (≈ 9.62 µM). It also gave an MFC (C. neoformans ATCC90113) of 10 mg/L (≈ 19.4 µM), an MIC (C. neoformans ATCC90113) of 10 mg/L (≈ 19.4 µM) and an IC50 [2] of 8.65 mg/L (≈ 16.8 µM). For the same compound, the IC90 [2] was 32.6 mg/L (≈ 63.4 µM), the IC50 [3] was 12.2 mg/L (≈ 23.7 µM) and the MBC [3] was 20 mg/L (≈ 38.9 µM). It also gave an MIC [3] of 20 mg/L (≈ 38.9 µM), an IC50 (P. falciparum (W2)) of over 4.76 mg/L and an MIC (MRSA (ATCC33591)) of 10 mg/L (≈ 19.4 µM). For the same compound, the IC50 (C. albicans ATCC90028) was over 20 mg/L, the MFC (C. albicans ATCC90028) was over 20 mg/L and the MIC (C. albicans ATCC90028) was over 20 mg/L.

In the case of CCCCCCCOc1c(OC)cc(NC(C)CCCNC(=O)C(N)CCCN)c2nc(C(C)(C)C)ccc12 (stereo not shown) [compound 110, 2,5-Diamino-N-(4-(2-tert-butyl-5-(heptyloxy)-6-methoxyquinolin-8-ylamino)-pentyl)pentanamide], the “cytotoxicity CTX” value [1] is reported as “NC (NC, not cytotoxic up to 4760 ng/mL (4.76 μg/mL))”, the IC50 (SA (ATCC29213)) is reported as over 20 mg/L and the MBC (SA (ATCC29213)) is reported as over 20 mg/L. For the same compound, the MIC (SA (ATCC29213)) was over 20 mg/L, the IC50 (P. falciparum (D6)) was 3.2 mg/L (≈ 5.88 µM) and the IC50 (A. fumigatus ATCC 90906) was over 20 mg/L. The MFC (A. fumigatus ATCC 90906) was over 20 mg/L, the MIC (A. fumigatus ATCC 90906) was over 20 mg/L and the IC50 (C. neoformans ATCC90113) was over 20 mg/L. The MFC (C. neoformans ATCC90113) was over 20 mg/L, the MIC (C. neoformans ATCC90113) was over 20 mg/L and the IC50 [3] was over 20 mg/L. For the same compound, the MBC [3] was over 20 mg/L, the MIC [3] was over 20 mg/L and the IC50 (P. falciparum (W2)) was 1.6 mg/L (≈ 2.94 µM). The MIC (MRSA (ATCC33591)) was over 20 mg/L, the IC50 (C. albicans ATCC90028) was over 20 mg/L and the MFC (C. albicans ATCC90028) was over 20 mg/L. The MIC (C. albicans ATCC90028) was over 20 mg/L.
